Data taken from PMC4855835 (Chemical communications (Cambridge, England), 2016).
pIC50: −log10 of the molar value.

Key:
[1] = Hydrogelation assay of self-assembly in water upon ALP addition; type: physicochemical; details: 1 mM, pH 7.4, ALP 3U/mL
In short: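 Self-assembly was screened by hydrogelation: the test compound at 1 mM in water, pH 7.4, was given alkaline phosphatase at 3 U/mL. The resulting state (gel, suspension or increased viscosity) was judged by eye. Nanostructures formed under the same conditions were imaged by TEM after 24 h.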

Saos-2 cells = experiment: Saos-2 cell viability with co-incubated ALP inhibitors or cell death inhibitors; type: cell-based, human; details: 48h; for effect of pan-caspase inhibitor zVAD-fmk on death of treated Saos-2 cells: 1p 20 μM, 2p 50 μM, 3p 20 μM, zVAD-fmk 45 μM; for effect of L-Phe on viability of treated Saos-2 cells / effect of levamisole on viability of treated Saos-2 cells: 1p 50 μM, 3p 50 μM, 2p 200 μM; for effect of L-Phe on viability of treated Saos-2 cells: L-Phe 1 mM; for effect of levamisole on viability of treated Saos-2 cells: levamisole 1 mM; for effect of necroptosis inhibitor Nec-1 on death of treated Saos-2 cells: Nec-1 50 μM
In short: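 Saos-2 cells were treated for 48 h with test compound plus an inhibitor. ALP inhibitors were levamisole 1 mM (tissue-nonspecific ALP) or L-phenylalanine 1 mM (placental ALP), with test compound at 50 or 200 µM. Death-pathway inhibitors were pan-caspase zVAD-fmk 45 µM or Nec-1 50 µM. Read-out was cell viability.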

Static light scattering = type: physicochemical; details: pH7.4 PBS buffer, before ALP
In short: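 Static light scattering was measured on test compound solutions (12.5–50 µM) in pH 7.4 PBS, before and 24 h after adding alkaline phosphatase (2 U/mL). Scattering angle was 30 degrees; read-out was scattered intensity.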

[2] = test system: sarcoma osteogenic (Saos-2) cells; experiment: Cell viability of Saos-2 cells treated with precursors; type: cell-based, human; details: for concentration at which Saos-2 cells are inhibited: Fig. 4A and Fig. S6; for inhibitory activity at pH 8.0: hydrolysis of ester bond (Fig. S8)
In short: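 Saos-2 osteosarcoma cells, which overexpress alkaline phosphatase, were exposed to a range of test compound (phosphorylated peptide precursor) concentrations for 48 h. Viability was plotted as log-dose response curves, and IC90 was taken at 48 h. Human marrow stromal HS-5 cells served as the normal-cell comparison.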

[3] = test system: sarcoma osteogenic (Saos-2) cells; details: read-out: IC50 of carboplatin; 72 h; cited from earlier work

## CNC(=O)[C@@H](Cc1ccc(OP(=O)(O)O)cc1)NC(=O)[C@@H](Cc1ccccc1)NC(=O)[C@@H](Cc1ccccc1)NC(=O)Cc1ccc2ccccc2c1 [1p]
[1]
  state of the solution after addition of ALP: turns into a hydrogel
Saos-2 cells
  effect of pan-caspase inhibitor zVAD-fmk on death of treated Saos-2 cells: only slightly protects
  effect of L-Phe on viability of treated Saos-2 cells: unable to rescue the cells
  effect of levamisole on viability of treated Saos-2 cells: increases the cell viability
  effect of necroptosis inhibitor Nec-1 on death of treated Saos-2 cells: significantly protects
Static light scattering
  aggregation behaviour by SLS at 50 μM: starts to aggregates
[2]
  concentration at which Saos-2 cells are inhibited: ≥ 50 µM
  inhibitory activity at pH 8.0: remains

## NNC(=O)[C@@H](Cc1ccc(OP(=O)(O)O)cc1)NC(=O)[C@@H](Cc1ccccc1)NC(=O)[C@@H](Cc1ccccc1)NC(=O)Cc1ccc2ccccc2c1 [2p]
[1]
  state of the solution after addition of ALP: turns into a hydrogel
Saos-2 cells
  effect of pan-caspase inhibitor zVAD-fmk on death of treated Saos-2 cells: only slightly protects
  effect of L-Phe on viability of treated Saos-2 cells: unable to rescue the cells
  effect of levamisole on viability of treated Saos-2 cells: increases the cell viability
  effect of necroptosis inhibitor Nec-1 on death of treated Saos-2 cells: significantly protects
[2]
  concentration at which Saos-2 cells are inhibited: ≥ 50 µM

## O=C(Cc1ccc2ccccc2c1)N[C@H](Cc1ccccc1)C(=O)N[C@H](Cc1ccccc1)C(=O)N[C@H](Cc1ccc(OP(=O)(O)O)cc1)C(=O)O [4p]
[1]
  state of the solution after addition of ALP: becomes more viscous
[2]
  concentration at which Saos-2 cells are inhibited: about 500 μM

## N.N.O=C([O-])C1(C(=O)[O-])CCC1.[Pt+2] [carboplatin]
[3]
  pIC50: 3.70

## COC(=O)[C@@H](Cc1ccc(OP(=O)(O)O)cc1)NC(=O)[C@@H](Cc1ccccc1)NC(=O)[C@@H](Cc1ccccc1)NC(=O)Cc1ccc2ccccc2c1 [3p]
[1]
  state of the solution after addition of ALP: forms a suspension
Saos-2 cells
  effect of pan-caspase inhibitor zVAD-fmk on death of treated Saos-2 cells: only slightly protects
  effect of L-Phe on viability of treated Saos-2 cells: unable to rescue the cells
  effect of levamisole on viability of treated Saos-2 cells: increases the cell viability
  effect of necroptosis inhibitor Nec-1 on death of treated Saos-2 cells: significantly protects
[2]
  concentration at which Saos-2 cells are inhibited: ≥ 50 µM
  inhibitory activity at pH 8.0: decreases
